The source made the active and inactive calls. The calls are words filed in the database; no cut-off is given here.
These compounds were tested on Human alphaherpesvirus 2 (assay: Antiherpetic activity against HSV2 at 0.5 mg/ml by MTT assay).
Assay type: functional
Outline: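 Activity against HSV2 was assayed by a previously reported procedure. The initial concentration of test samples and of the acyclovir positive control was 0.5 mg/mL, and samples were tested at several concentration levels. Each level had four independent experiments. The end-point was an MTT assay read as optical density.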

Compound | inhibition | inhibition at 500 µg/mL [%]
CC(=O)OC[C@]12[C@H](OC(C)=O)[C@H](OC(C)=O)[C@@H]3[C@@H](OC(=O)c4ccccc4)[C@@]14O[C@@]3(C)COC(=O)c1cccnc1C(C)C(C)C(=O)O[C@@H]([C@H](OC(C)=O)[C@@H]2OC(=O)c1ccccc1)[C@]4(C)O (stereo not given in full) | inactive | –
CC(=O)OC[C@]12[C@H](OC(C)=O)[C@H](OC(C)=O)[C@@H]3[C@@H](OC(=O)c4ccccc4)[C@@]14O[C@@]3(C)COC(=O)c1cccnc1C(C)C(C)C(=O)O[C@@H]([C@H](OC(C)=O)[C@@H]2OC(C)=O)[C@]4(C)O (stereo not given in full) | – | 22.3
CC(=O)OC[C@]12[C@H](OC(C)=O)[C@H](OC(C)=O)[C@@H]3[C@@H](OC(C)=O)[C@@]14O[C@@]3(C)COC(=O)c1cccnc1CCC(C)(OC(C)=O)C(=O)O[C@@H]([C@H](OC(=O)c1ccoc1)[C@@H]2OC(C)=O)[C@]4(C)O (stereo not given in full) | inactive | –
CC(=O)OC[C@]12[C@H](OC(C)=O)[C@H](OC(C)=O)[C@@H]3[C@@H](OC(C)=O)[C@@]14O[C@@]3(C)COC(=O)c1cccnc1CCC(C)(O)C(=O)O[C@@H]([C@H](O)[C@@H]2OC(C)=O)[C@]4(C)O (stereo not given in full) | inactive | –
CC(=O)OC[C@]12[C@H](OC(C)=O)[C@H](OC(C)=O)[C@@H]3[C@@H](OC(C)=O)[C@@]14O[C@@]3(C)COC(=O)c1cccnc1CCC(C)(O)C(=O)O[C@@H]([C@H](OC(=O)c1ccco1)[C@@H]2OC(C)=O)[C@]4(C)O (stereo not given in full) | inactive | –
CC(=O)OC[C@]12[C@H](OC(C)=O)C(=O)[C@@H]3[C@@H](OC(C)=O)[C@@]14O[C@@]3(C)COC(=O)c1cccnc1CCC(C)(OC(C)=O)C(=O)O[C@@H]([C@H](OC(=O)c1ccoc1)[C@@H]2OC(C)=O)[C@]4(C)O (stereo not given in full) | inactive | –
CC(=O)OC[C@]12[C@H](OC(C)=O)[C@H](OC(C)=O)[C@@H]3[C@@H](OC(C)=O)[C@@]14O[C@@]3(C)COC(=O)c1cccnc1CCC(C)C(=O)O[C@@H]([C@H](OC(=O)c1ccccc1)[C@@H]2OC(C)=O)[C@]4(C)O (stereo not given in full) | inactive | –
CC(=O)OC[C@]12[C@H](OC(C)=O)[C@H](OC(C)=O)[C@@H]3[C@@H](O)[C@@]14O[C@@]3(C)COC(=O)c1cccnc1C(C)C(C)C(=O)O[C@@H]([C@H](OC(C)=O)[C@@H]2OC(C)=O)[C@]4(C)O (stereo not given in full) | inactive | –
CC(=O)OC[C@]12[C@H](OC(C)=O)[C@H](OC(C)=O)[C@@H]3[C@@H](OC(C)=O)[C@@]14O[C@@]3(C)COC(=O)c1cnccc1C(C)C(C)C(=O)O[C@@H]([C@H](OC(C)=O)[C@@H]2OC(C)=O)[C@]4(C)O (stereo not given in full) | inactive | –
CC(=O)OC[C@]12[C@H](OC(C)=O)[C@H](OC(C)=O)[C@@H]3[C@@H](OC(C)=O)[C@@]14O[C@@]3(C)COC(=O)c1cccnc1CC[C@H](C)C(=O)O[C@@H]([C@H](OC(C)=O)[C@@H]2OC(C)=O)[C@]4(C)O | inactive | –
CC(=O)OC[C@]12[C@H](OC(C)=O)[C@H](OC(C)=O)[C@@H]3[C@@H](OC(C)=O)[C@@]14O[C@@]3(C)COC(=O)c1cccnc1CCC(C)(O)C(=O)O[C@@H]([C@H](OC(=O)c1ccccc1)[C@@H]2OC(C)=O)[C@]4(C)O (stereo not given in full) | inactive | –
CC(=O)OC[C@]12[C@H](OC(C)=O)[C@H](OC(C)=O)[C@@H]3[C@@H](OC(C)=O)[C@@]14O[C@@]3(C)COC(=O)c1cccnc1CCC(C)C(=O)O[C@@H]([C@H](OC(=O)c1ccco1)[C@@H]2OC(C)=O)[C@]4(C)O (stereo not given in full) | inactive | –
CC1(C)O[C@]23[C@H](OC(=O)c4cccnc4)[C@H]1C[C@H](OC(=O)/C=C/c1ccccc1)[C@]2(C)[C@@H](OC(=O)c1ccccc1)CC[C@]3(C)O | inactive | –
CC(=O)OC[C@]12[C@H](OC(C)=O)[C@H](OC(=O)c3cccnc3)[C@@H]3[C@@H](OC(C)=O)[C@@]14O[C@@]3(C)COC(=O)c1cnccc1C(C)C(C)C(=O)O[C@@H]([C@H](OC(C)=O)[C@@H]2OC(C)=O)[C@]4(C)O (stereo not given in full) | inactive | –
CC(=O)OC[C@]12[C@H](OC(C)=O)[C@H](OC(C)=O)[C@@H]3[C@@H](OC(C)=O)[C@@]14O[C@@]3(C)COC(=O)c1cccnc1C(C)C(C)C(=O)O[C@@H]([C@H](OC(C)=O)[C@@H]2OC(C)=O)[C@]4(C)O (stereo not given in full) | inactive | –
CC(=O)OC[C@]12[C@H](OC(C)=O)[C@H](OC(C)=O)[C@@H]3[C@@H](OC(C)=O)[C@@]14O[C@@]3(C)COC(=O)c1cccnc1CCC(C)(OC(=O)c1ccoc1)C(=O)O[C@@H]([C@H](OC(=O)c1ccccc1)[C@@H]2OC(C)=O)[C@]4(C)O (stereo not given in full) | inactive | –
CC(=O)OC[C@]12[C@H](OC(C)=O)[C@H](OC(=O)c3ccccc3)[C@@H]3[C@@H](O)[C@@]14O[C@@]3(C)COC(=O)c1cccnc1CC[C@H](C)C(=O)O[C@@H]([C@H](OC(C)=O)[C@@H]2OC(C)=O)[C@]4(C)O | inactive | –
Nc1nc2c(ncn2COCCO)c(=O)[nH]1 [ACYCLOVIR] | – | 66.3

The compounds below were run on Human alphaherpesvirus 2 (assay: Antiherpetic activity against HSV2 at 0.25 mg/ml by MTT assay).
Assay type: functional
Outline: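 Anti-HSV2 test run by a previously reported method. Samples started at an initial concentration of 0.25 mg/mL and were assayed at several concentration levels. Four independent experiments were run at each level. Acyclovir was the positive control. The read-out was an MTT assay, with optical density measured on a multimode plate reader.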

Compound | inhibition at 250 µg/mL [%]
CC1(C)O[C@]23[C@H](OC(=O)c4cccnc4)[C@H]1C[C@H](OC(=O)c1ccccc1)[C@]2(C)[C@@H](OC(=O)c1ccccc1)CC[C@]3(C)O [REGELIDINE] | 31.7
Nc1nc2c(ncn2COCCO)c(=O)[nH]1 [ACYCLOVIR] | 60.6

Source: ChEMBL document CHEMBL1949540, “Dihydroagarofuran derivatives from the dried roots of Tripterygium wilfordii” (2012)
